Sampled rows, rich in hits. Any-hit rate of the full collection: about 12%.
Autophagy mod = autophagy modulators in MEF cells, primary screen, imaging, high-content, MEF GFP-LC3 | calls only at 10 µM (by protocol) | 190,000 tested, 0.98% active | MEF GFP-LC3 puncta imaging; test concentration mostly 10 µM;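 active = percentage of spot-positive cells more than 3 SD above its plate mean, without a fluorescence outlier flag or 80% toxicity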
b-catenin transl = modulators of beta-catenin nuclear translocation, primary screen, imaging, HeLa cells, immunofluorescence, high-content. nuclear translocation activity, % at 5 µM. AID 1665, 2009. 190,000 tested, 0.3% active;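 active = nuclear translocation activity above 50% at 5 µM, with a well cell count of 50 or more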;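 also: per-cell ratio of nuclear to cytoplasmic median beta-catenin stain intensity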
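Test system: human HeLa cells, native beta-catenin. Compound dosing: 5 µM primary single dose, 0.1% DMSO, 0.02–20 µM confirmation series. Incubation: compound exposure 24 h at 37°C. Detection: beta-catenin immunostaining with DAPI counterstain, 20x imaging, 6 fields/well. Read-out basis: Nuclear/cytoplasmic beta-catenin signal ratio, % activation.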
CHOP inh = inhibitors of CHOP promoter induction, primary screen, cell-based, unfolded protein response, luciferase reporter; CHO-K1 CHOP-promoter luciferase, tunicamycin-induced, 15-18 h; inhibition, % at 10 µM; 220,000 tested, 3.8% active;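 active = compounds that reduced the stress-induced luciferase reporter signal by more than about 70% of percent inhibition, limit read from the data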
L major viab = Leishmania major promastigote growth inhibition, primary screen. Leishmania major promastigotes, resazurin fluorescence viability. inhibition, % at 10 µM. 200,000 tested, 9% active. AID 1063, 2008; in the data active = inhibition above about 50%;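 also: promastigotes grown with compound for 44 hours at 28 °C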
MT stabilizer = microtubule stabilizers in HeLa cells, primary screen, imaging, high-content imaging; 200,000 tested, 0.83% active; HeLa tubulin immunostaining HCS, 24 h; share of cells brighter than vehicle mean+2SD; % tubulin-high responders, % at 10 µM; AID 2205, 2009;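 active = plate Z-score above 3 for both tubulin-high and condensed-nucleus cell shares, with cell loss under 80%, at 10 µM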;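 also: anti alpha tubulin signal scored within the nucleus-defined area of each cell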
Dynein transport = inhibitors of GR-EGFP nuclear translocation, primary screen, dynein cargo transport inhibitor project, imaging, high-content, 3617.4 mouse cells; AID 1381, 2008; z-score, hits read low; test concentration mostly 20 µM; stimulated with dexamethasone, 1 µM; active compounds read low; 220,000 tested, 0.47% active;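 active = plate z-score of nuclear minus cytoplasmic receptor signal below a set negative limit, without overly bright fluorescence or cell loss, cut at about -3.5 in these data, passing the limit was not always enough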;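 also: z-score of nuclear minus cytoplasmic ring GR-EGFP intensity difference per well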
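Buffer or medium: tet-free, stripped-serum medium; reagent: dexamethasone at 1.0 µM final, 30 min; incubation: 48 h induction, 1 h compound, 30 min dex at 37 °C; measured by: formaldehyde fixation, Hoechst nuclear stain, 10x automated fluorescence imaging; read-out: nuclear-to-cytoplasmic GR-EGFP distribution per well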
Large screens that a line does not name were inactive.

COc1ccc(/C=N/NC(=O)CSCC(=O)Nc2ccccc2)cc1OC	none
Cc1cccc2cc(CN(Cc3ccco3)C(c3nnnn3CCc3ccccc3)C(C)C)c(=O)[nH]c12 (stereo unspecified)	L major viab 87
COCCNC(=O)CCC(=O)NNc1nc2ccccc2c2nc(-c3ccccc3)nn12	none
COc1ccc(C)cc1NC(=O)c1ccc(S(=O)(=O)N2CCOCC2)cc1	none
CCN1CCC(NC(=O)Nc2ccc(F)cc2)CC1	none
CCN(CC)c1ccc2cc(C(=O)Nc3cccnc3N3CCOCC3)c(=O)oc2c1	none (no result: Autophagy mod, CHOP inh, L major viab, MT stabilizer, Dynein transport)
O=C(/C=C/c1cccc([N+](=O)[O-])c1)N1CCOCC1	none
COc1ccc(OC)c(C2C=C(C34CC5CC(CC(C5)C3)C4)NC(=S)N2)c1 (stereo unspecified)	L major viab 99
COc1ccc(S(=O)(=O)N2CCCCC2)cc1	none
CCCCNC(=O)c1cc2c(=O)n3cccc(C)c3nc2n(CCN2CCOCC2)c1=N	none (no result: b-catenin transl)
C=CCNCCOCCOc1ccc(C)cc1[N+](=O)[O-]	L major viab 81
O=c1[nH]c(CN2CCN(c3ccccc3)CC2)nc2scc(-c3ccccc3)c12	L major viab 67, MT stabilizer 20 (no result: b-catenin transl)
CCOc1cccc(N2C(=O)CC(N3CCC(C(N)=O)(N4CCCCC4)CC3)C2=O)c1 (stereo unspecified)	none
O=C(Nc1cccnc1)c1cccs1	none (no result: b-catenin transl)
Nc1c(S(=O)(=O)c2ccccc2)c2nc3ccccc3nc2n1CCN1CCOCC1	none
CCc1ccc(CNc2ccc(O)cc2)cc1	L major viab 97.7 (no result: b-catenin transl, CHOP inh)
O=c1cc(NS(=O)(=O)c2ccccc2)nc(SCc2c(Cl)cccc2Cl)[nH]1	CHOP inh 80, L major viab 69
NC(=S)n1[nH]c(-c2ccc([N+](=O)[O-])cc2)c(N=Nc2cccc(Cl)c2)c1=O	CHOP inh 83
CC(C)Cn1c(N)c(C(=O)CCl)c(=O)n(C)c1=O	none (no result: b-catenin transl)
CCC(C)NC(=O)C1c2ccccc2C(=O)N(c2ccc(OC)cc2)C1c1ccc(OC)cc1 (stereo unspecified)	none
COc1ccc(-c2ccc(OC)cc2)cc1	none
CCOC(=O)C1=C(C)N(C)C(C)=C(C(=O)OCC)C1c1ccsc1	none
O=C(OCC(=O)N1CCc2ccccc21)c1c2c(nc3ccccc13)CCCCC2	L major viab 91
C=CCc1ccccc1OCC(O)CN1CCN(c2ccc(OC)cc2)CC1 (stereo unspecified)	L major viab 70
CCOc1ccccc1/C=C(/NC(=O)c1ccccc1)C(=O)NC(C)c1ccccc1 (stereo unspecified)	none
O=C(N/N=C/c1ccncc1)c1ccc(NS(=O)(=O)c2cccs2)cc1	none
COc1ccc(/C=C(\C#N)C(=O)OCC(=O)NCc2ccc(Cl)cc2)cc1	L major viab 58.8 (no result: b-catenin transl)
CCN1CCN(CCNC(=O)c2cn(C(C)c3ccccc3F)nn2)CC1 (stereo unspecified)	none
Cc1ccc(OC(=O)c2ccc(S(=O)(=O)N(C)C)cc2)c(-n2nc3ccccc3n2)c1	none
Cc1onc(-c2ccccc2Cl)c1C(=O)N1CCc2ccccc2C1	L major viab 96
COC(=O)[C@@]1(Cc2ccc(OC)cc2)[C@H]2c3cc(C(=O)N(C)C)n(Cc4ccc(OC(F)(F)F)cc4)c3C[C@H]2CN1C(=O)c1ccccc1	L major viab 50.1 (no result: b-catenin transl)
CCc1nnc(NC(=O)CSc2nnc(COc3ccc(C)cc3)n2-c2ccccc2)s1	MT stabilizer 33
CSCCC(NC(=O)c1ccc(Cl)cc1)C(=O)OCC(=O)Nc1cc(Cl)ccc1C#N (stereo unspecified)	L major viab 54 (no result: b-catenin transl)
Cc1ccc(S(=O)(=O)Nc2ccnc3ccccc23)cc1	none
CN(C)CCCOc1ccc(C(C)(C)c2ccccc2)cc1	L major viab 100
Cc1ccc2c(c1)C(c1ccccc1)N(C(=O)c1ccc(Br)o1)CC(=O)N2 (stereo unspecified)	L major viab 95 (no result: b-catenin transl)
Clc1ccc(C2=Nn3c(Cn4nnc5ccccc54)nnc3SC2)cc1	none (no result: Autophagy mod, L major viab, MT stabilizer)
O=C1C2C3C=CC(C3)C2C(=O)N1c1ccc(N2CCN(c3ccccn3)CC2)c([N+](=O)[O-])c1 (stereo unspecified)	L major viab 75.8
C=CCOC(=O)C(C#N)c1nc2ccccc2nc1N1CCN(Cc2ccc3c(c2)OCO3)CC1 (stereo unspecified)	L major viab 58
O=C(Nc1ccc(Cl)cc1)Nc1csc([N+](=O)[O-])c1	CHOP inh 76 (no result: Autophagy mod, L major viab, MT stabilizer)
COc1cc(CNc2ccc(N3CCCC3)cc2)cc(Cl)c1OC	MT stabilizer 15.7
COC(=O)NC(=S)Nc1ccc(Oc2ccc(Cl)cc2Cl)c(Cl)c1	MT stabilizer 26
O=C1CC(c2ccc(Cl)cc2)CC(O)=C1C=NCc1ccc(Cl)c(Cl)c1 (stereo unspecified)	none
Cc1ccccc1NC(=O)c1cccc(OCc2c(C)noc2C)c1	L major viab 59
Cc1ccc(Nc2nc(NCCCN3CCOCC3)nc(N)c2[N+](=O)[O-])cc1	Autophagy mod active, L major viab 51
Cc1ccc(-n2nnnc2SCn2nnc3ccccc3c2=O)cc1	none
Cc1ccc(Nc2c(N)c(=O)oc3ccccc23)cc1	Autophagy mod active, L major viab 73.4, MT stabilizer 29.7
CCOC(=O)c1nc(Nc2ccc(C(C)=O)cc2)c2ccccc2n1	none
Cc1ccnc2nc(C(=O)OCC(=O)NCCc3ccccc3)nn12	none
COc1ccccc1-n1cnc2cc(NC(=O)c3ccco3)ccc21	b-catenin transl 61.6, MT stabilizer 51.8
COC(=O)C(C)NC(=S)N1CCN(c2c(F)cc3c(=O)c(C(=O)O)cn(C4CC4)c3c2OC)CC1C (stereo unspecified)	none (no result: Autophagy mod, L major viab, MT stabilizer)
CC(=O)c1c(C)[nH]c(C(=O)CSc2ncnc3sc(-c4ccccc4)cc23)c1C	L major viab 74.1
Cc1cccc(OCCCCCNCCO)c1	L major viab 99.0 (no result: CHOP inh)
O=C(CCc1c[nH]c2ccccc12)NC1CC1	none
CCCCOc1cccc(C(=O)NC(=S)Nc2cccnc2)c1	L major viab 51.3
CC1CCC(NC(=O)c2ccc(NC(=O)c3ccc(=O)[nH]c3)cc2)CC1 (stereo unspecified)	none
C/C(=C/CCC(C)C1CCC2(C)C3CCC4C(C)(C)C(=O)CCC4(C)C3=CCC12C)C(=O)O (stereo unspecified)	none (no result: Autophagy mod, L major viab, MT stabilizer)
Cc1nn(C)cc1CNCc1ccc(OCC(O)CN(C)Cc2ccccc2)cc1 (stereo unspecified)	L major viab 86
CCOc1ccc(-c2[nH]ncc2-c2ccc(OC)c(OC)c2)c(O)c1	none (no result: CHOP inh)

High-throughput results as filed in PubChem BioAssay.
